From ChEMBL document CHEMBL1833936, “7-azaindenoisoquinolines as topoisomerase I inhibitors and potential anticancer agents” (J Med Chem, 2011)
Values after ≈ are worked out from the molar mass of the structure shown. Active and inactive are the calls of the source. No cut-off for these calls is given here.

How the values were obtained:
DU-145 = experiment: Cytotoxicity against human DU145 cells after 48 hrs by SRB assay; format: functional; conditions: DU-145, 48 h
Method in brief: (§1)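 NCI 60-cell-line screen. Cells incubated 48 h with five 10-fold dilutions starting at 100 μM, then stained with sulforhodamine B. Optical density relative to control plotted against log concentration.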

UACC-62 = experiment: Cytotoxicity against human UACC62 cells after 48 hrs by SRB assay; format: functional; conditions: UACC-62, 48 h; method in brief: as §1
[1] = molecular target: T1, DNA topoisomerase 1 (Homo sapiens) (UniProt P11387); experiment: Inhibition of human topoisomerase 1 assessed as inhibition of radiolabeled DNA fragment cleavage 0.1 to 100 uM after 20 mins by gel-based phosphoimaging relative to control
T1 sequence (whole entry): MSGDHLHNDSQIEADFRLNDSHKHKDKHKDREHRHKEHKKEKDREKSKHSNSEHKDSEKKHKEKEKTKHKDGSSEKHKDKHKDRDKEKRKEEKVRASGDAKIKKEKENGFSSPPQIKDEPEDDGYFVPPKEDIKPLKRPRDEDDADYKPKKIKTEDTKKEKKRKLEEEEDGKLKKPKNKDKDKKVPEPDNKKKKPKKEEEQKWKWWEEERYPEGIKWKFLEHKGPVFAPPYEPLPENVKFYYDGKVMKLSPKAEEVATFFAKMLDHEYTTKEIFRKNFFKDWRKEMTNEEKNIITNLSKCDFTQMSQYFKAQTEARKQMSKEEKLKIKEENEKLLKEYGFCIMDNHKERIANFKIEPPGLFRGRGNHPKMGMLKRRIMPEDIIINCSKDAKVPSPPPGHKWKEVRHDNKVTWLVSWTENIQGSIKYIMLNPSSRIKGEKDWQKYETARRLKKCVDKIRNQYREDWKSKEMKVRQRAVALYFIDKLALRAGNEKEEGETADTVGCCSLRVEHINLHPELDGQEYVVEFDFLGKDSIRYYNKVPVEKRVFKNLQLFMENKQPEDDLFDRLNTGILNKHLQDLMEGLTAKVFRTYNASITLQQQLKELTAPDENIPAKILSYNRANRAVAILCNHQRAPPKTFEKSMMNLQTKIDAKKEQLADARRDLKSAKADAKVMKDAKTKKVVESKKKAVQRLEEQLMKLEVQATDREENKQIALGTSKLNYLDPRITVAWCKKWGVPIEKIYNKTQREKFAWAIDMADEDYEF
Method in brief: (§2)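 Human recombinant Top1 purified from baculovirus. About 2 nM 117-bp DNA substrate, 3′-end-labeled with [α-32P]-dGTP by Klenow fill-in. Stopped with 0.5% SDS and formamide loading dye; 20% denaturing PAGE, phosphoimager. Tested at 0.1, 1, 10 and 100 μM.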

MCF7 = experiment: Cytotoxicity against human MCF7 cells after 48 hrs by SRB assay; format: functional; conditions: MCF7, 48 h; method in brief: as §1
HOP-62 = experiment: Cytotoxicity against human HOP62 cells after 48 hrs by SRB assay; format: functional; conditions: HOP-62, 48 h; method in brief: as §1
HCT-116 = experiment: Cytotoxicity against human HCT116 cells after 48 hrs by SRB assay; format: functional; conditions: HCT-116, 48 h; method in brief: as §1
SN12C = experiment: Cytotoxicity against human SN12C cells after 48 hrs by SRB assay; format: functional; method in brief: as §1
OVCAR-3 = experiment: Cytotoxicity against human OVCAR3 cells after 48 hrs by SRB assay; format: functional; conditions: OVCAR-3, 48 h; method in brief: as §1
SF-539 = experiment: Cytotoxicity against human SF539 cells after 48 hrs by SRB assay; format: functional; conditions: SF-539, 48 h; method in brief: as §1
[2] = Aqueous solubility at pH 7.5 after 24 hrs by HPLC; format: physicochemical
Method in brief: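 Solid sample (4–10 mg) shaken in 1 M Tris buffer pH 7.5 for 24 h at 25 °C, then centrifuged and supernatant filtered. Supernatant analysed by reverse-phase C18 HPLC eluting methanol (1% TFA)/water 90:10. Concentration from one-point calibration against buffer solutions of known concentration.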

[3] = molecular target: T1, DNA topoisomerase 1 (Homo sapiens); experiment: Inhibition of human topoisomerase 1-mediated DNA relaxation assessed as DNA intercalation at compound concentration above 3 uM after 30 mins by gel electrophoresis relative to control
Method in brief: (§3)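 Two-step unwinding assay. SV40 DNA first fully relaxed with excess Top1 for 15 min at 37 °C without drug. Relaxed DNA then incubated 30 min at 37 °C with drug at 1, 3, 10, 30 or 100 μM. Control was a further 30 min incubation at 37 °C without drug. Products resolved on gel.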

[4] = molecular target: T1, DNA topoisomerase 1 (Homo sapiens); experiment: Inhibition of human topoisomerase 1-mediated DNA relaxation assessed as DNA intercalation at 100 uM after 30 mins by gel electrophoresis relative to control; method in brief: as §3
[5] = molecular target: T1, DNA topoisomerase 1 (Homo sapiens); experiment: Inhibition of human topoisomerase 1-mediated DNA relaxation assessed as DNA intercalation at 1 to 100 uM after 30 mins by gel electrophoresis relative to control; method in brief: as §3
[6] = molecular target: T1, DNA topoisomerase 1 (Homo sapiens); experiment: Inhibition of human topoisomerase 1 assessed as inhibition of radiolabeled DNA fragment cleavage up to 100 uM after 20 mins by gel-based phosphoimaging relative to control; method in brief: as §2
[7] = molecular target: T1, DNA topoisomerase 1 (Homo sapiens); experiment: Inhibition of human topoisomerase 1 assessed as inhibition of radiolabeled DNA fragment cleavage after 20 mins by gel-based phosphoimaging relative to control; method in brief: as §2

| inhibition [1] | solubility at 24 h [2] [mM] | Activity [3] | Activity [4] | Activity [5] | inhibition [6] | inhibition [7] | Structure (SMILES) | GI50 (DU-145) [nM] | GI50 (UACC-62) [nM] | GI50 (MCF7) [nM] | GI50 (HOP-62) [nM] | GI50 (HCT-116) [nM] | GI50 (SN12C) [nM] | GI50 (OVCAR-3) [nM] | GI50 (SF-539) [nM] |
| --- | --- | --- | --- | --- | --- | --- | --- | --- | --- | --- | --- | --- | --- | --- | --- |
| Active | – | – | – | – | – | – | O=C1c2cccnc2-c2c1c1ccccc1c(=O)n2CCCn1ccnc1 | 2880 | 35500 | 3390 | 7240 | 1200 | 3720 | 8710 | 5130 |
| Active | – | – | – | – | – | – | O=C1c2cccnc2-c2c1c1ccc([N+](=O)[O-])cc1c(=O)n2CCCN1CCOCC1 | – | – | – | – | – | – | – | – |
| Active | – | – | – | – | – | – | CN(C)CCCn1c2c(c3ccc([N+](=O)[O-])cc3c1=O)C(=O)c1ccccc1-2 | – | – | 240 | – | – | – | 32400 | – |
| Active | – | – | – | inactive | Active | Dose-dependent effect | COc1cc2c3c(n(CCCN4CCOCC4)c(=O)c2cc1OC)-c1ncccc1C3=O | 310 | 95 | 52 | 300 | 220 | 520 | 370 | 290 |
| Active | – | – | – | – | – | – | CN(C)CCCn1c2c(c3ccc([N+](=O)[O-])cc3c1=O)C(=O)c1cccnc1-2 | 930 | 3310 | 360 | 2350 | 440 | 1000 | 2290 | 2690 |
| Active | – | – | – | – | – | – | O=C1c2cccnc2-c2c1c1ccccc1c(=O)n2CCCN1CCOCC1 | 3550 | > 100000 | 2750 | 35500 | 1860 | 5370 | 28200 | 5620 |

The remaining lines, values behind:

| Structure (SMILES) | inhibition [1] | solubility at 24 h [2] [mM] | Activity [3] | Activity [4] | Activity [5] | inhibition [6] | inhibition [7] | GI50 (DU-145) [nM] | GI50 (UACC-62) [nM] | GI50 (MCF7) [nM] | GI50 (HOP-62) [nM] | GI50 (HCT-116) [nM] | GI50 (SN12C) [nM] | GI50 (OVCAR-3) [nM] | GI50 (SF-539) [nM] |
| --- | --- | --- | --- | --- | --- | --- | --- | --- | --- | --- | --- | --- | --- | --- | --- |
| COc1cc2c3c(n(C)c(=O)c2cc1OC)-c1cc2c(cc1C3=O)OCO2 | Active | – | – | – | – | – | – | 4790 | 560 | 1910 | 8510 | 11500 | – | – | 1660 |
| COc1cc2c3c(n(CCCN(C)C)c(=O)c2cc1OC)-c1ccccc1C3=O | Active | 60 (≈ 23.5 mg/mL) | – | – | – | – | – | – | – | 6170 | 11500 | – | 11000 | – | 6170 |
| CN(C)CCCn1c2c(c3ccccc3c1=O)C(=O)c1ccccc1-2 | Active | 0.28 (≈ 0.0931 mg/mL) | – | – | – | – | – | – | – | 550 | – | – | – | 1660 | – |
| COc1cc2c3c(n(CCCN(C)C)c(=O)c2cc1OC)-c1ncccc1C3=O | Active | 100 (≈ 39.3 mg/mL) | Dose-dependent effect | Active | – | – | – | 1700 | 13200 | 440 | 3390 | 1580 | 3160 | 3550 | 4070 |
| CN(C)CCCn1c2c(c3ccccc3c1=O)C(=O)c1cccnc1-2 | Active | 24 (≈ 8 mg/mL) | – | – | – | – | – | 1350 | 2690 | 250 | 1510 | 410 | 810 | 2570 | 1910 |
| CC[C@@]1(O)C(=O)OCc2c1cc1n(c2=O)Cc2cc3ccccc3nc2-1 [CAMPTOTHECIN] | – | – | – | – | – | – | – | – | – | 13 | – | – | – | – | – |
| COc1cc2c3c(n(CCCn4ccnc4)c(=O)c2cc1OC)-c1ncccc1C3=O | Active | – | – | – | – | Active | Dose-dependent effect | – | – | – | – | – | – | – | – |
| COc1cc2c3c(n(CCCNCCO)c(=O)c2cc1OC)-c1ncccc1C3=O | Active | – | – | – | – | – | – | 320 | 120 | 74 | 300 | 150 | 230 | 340 | 260 |
| O=C1c2cccnc2-c2c1c1ccccc1c(=O)n2CCCNCCO | inactive | – | – | – | – | – | – | 410 | 3090 | 480 | 1410 | 300 | 760 | 1550 | 870 |
| COc1cc2c3c(n(CCCN)c(=O)c2cc1OC)-c1ncccc1C3=O | Active | – | – | – | – | – | – | 1620 | 8130 | 49000 | 3020 | 380 | 2880 | 1580 | 2190 |
